{"data": "Results collected from several papers", "target": "Cyclin-dependent kinase 5 (CDK5, Homo sapiens, UniProt Q00535)", "note": "Lines come from different studies, so protocols differ."}
{"SMILES": "CNCc1ccccc1-c1csc([C@@H](C)Nc2nc(C)nc3cc(OC)c(OC)cc23)c1", "assay": "cell-free assay, competition with immobilised ligand", "setting": "1 µM", "remaining binding [%]": 78}
{"SMILES": "COc1cnc(Nc2cccc(S(N)(=O)=O)c2)nc1N1CCN(c2ccccc2)CC1", "assay": "binding, competition with immobilised ligand", "setting": "1 µM", "remaining binding [%]": 100}
{"SMILES": "c1cnn2ncc(-c3ccnc(N4CCC45COC5)n3)c2c1", "assay": "binding", "setting": "1 µM", "remaining binding [%]": 99}
{"SMILES": "COc1ncc2cc3ccccc3nc2c1C#N", "assay": "cell-free assay, competition with immobilised ligand", "setting": "5 µM", "remaining binding [%]": 100}
{"SMILES": "C[C@H]1CCN(c2nccc(-c3cnn4ncccc34)n2)C1", "assay": "binding", "setting": "1 µM", "remaining binding [%]": 97}
{"SMILES": "O=C(Nc1c[nH]nc1C(=O)NC1CCNCC1)c1cc(F)cc(F)c1", "assay": "binding, competition with immobilised ligand", "setting": "1 µM", "remaining binding [%]": 100}
{"SMILES": "CCS(=O)(=O)c1cc2cc(C[C@](O)(CC(C)(C)c3ccc(F)cc3C(N)=O)C(F)(F)F)[nH]c2cn1", "assay": "cell-free assay, competition with immobilised ligand", "setting": "1 µM", "remaining binding [%]": 100}
{"SMILES": "CCN1CCN(Cc2ccc(C(=O)Nc3ccc(C)c(Oc4ccc5c(c4)CC(=O)N5)c3)cc2C(F)(F)F)CC1", "assay": "binding, competition with immobilised ligand", "setting": "1 µM", "remaining binding [%]": 100}
{"SMILES": "Cn1cc(Cl)c2c(Oc3c(F)cc(Nc4cc(Cl)nc(N)n4)cc3F)ccnc21", "assay": "cell-free assay, competition with immobilised ligand", "setting": "0.1 µM", "remaining binding [%]": 100}
{"SMILES": "COc1ccnn2ncc(-c3ccnc(N(C)C)n3)c12", "assay": "binding", "setting": "1 µM", "remaining binding [%]": 100}
{"SMILES": "O=C(c1ccc(Nc2ncc(Cl)c(-c3ccc(Cl)s3)n2)cc1)N1CCC(N2CCCC2)CC1", "assay": "binding, competition with immobilised ligand", "setting": "1 µM", "remaining binding [%]": 26}
{"SMILES": "CN(c1nccc(-c2cnn3ncccc23)n1)C1CC1", "assay": "binding", "setting": "1 µM", "remaining binding [%]": 100}
{"SMILES": "O=C(c1ccc(Nc2nccc(-c3cc4ccccc4s3)n2)cc1)N1CCC(N2CCCC2)CC1", "assay": "binding, competition with immobilised ligand", "setting": "1 µM", "remaining binding [%]": 92}
{"SMILES": "Cc1cc(NC(=O)c2cccc(S(F)(F)(F)(F)F)c2)cc(-n2ccn3nc(-c4cccnc4)cc23)c1", "assay": "cell-free assay, competition with immobilised ligand", "setting": "1 µM", "remaining binding [%]": 100}
{"SMILES": "Cc1cnc(Nc2ccc(C(=O)N3CCC(N4CCCC4)CC3)cc2)nc1-c1cc2ccccc2s1", "assay": "binding, competition with immobilised ligand", "setting": "1 µM", "remaining binding [%]": 76}
{"SMILES": "CSc1cccnc1N1CCN(Cc2nc3ccccc3[nH]2)CC1", "assay": "cell-free assay, competition with immobilised ligand", "setting": "1 µM", "remaining binding [%]": 99}
{"SMILES": "Cc1cnn2ncc(-c3ccnc(N(C)C)n3)c2c1", "assay": "binding", "setting": "1 µM", "remaining binding [%]": 100}
{"SMILES": "O=c1nc(-c2ccccn2)sc2ccccc12", "assay": "binding, competition with immobilised ligand", "setting": "1 µM", "remaining binding [%]": 85}
{"SMILES": "CN(C)c1nccc(-c2cnn3ncccc23)n1", "assay": "binding", "setting": "1 µM", "remaining binding [%]": 100}
{"SMILES": "Nc1ncc2c(n1)-c1c([nH]c3ccc(C#CC4CC4)cc13)CCCC2", "assay": "binding, competition with immobilised ligand", "setting": "1 µM", "remaining binding [%]": 96}
{"SMILES": "CNC(=O)[C@@H]1CC[C@@H](n2c(-c3ccc4cnccc4c3)nc3ccc(C(=O)NCc4cccc(C(N)=O)c4)cc32)C1", "assay": "binding, competition with immobilised ligand", "setting": "1 µM", "remaining binding [%]": 89}
{"SMILES": "N[C@@H]1CCN(c2nccc(-c3cnn4ncccc34)n2)C1", "assay": "binding", "setting": "1 µM", "remaining binding [%]": 100}
